Data as given in ChEMBL document CHEMBL4364267, “Hydrogen sulfide donating ent-kaurane and spirolactone-type 6,7-seco-ent-kaurane derivatives: Design, synthesis and antiproliferative properties” (Eur J Med Chem, 2019).
The source made the active and inactive calls. No cut-off for these calls is given here.

Tests used:
A549 = assay: Antiproliferative activity against human A549 cells assessed as reduction in cell viability after 72 hrs by MTT assay; assay type: functional, cell-based; details: A549, 72 h
Procedure, shortened: (§1)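 MTT assay over 72 h, compounds at 64, 16, 4, 1, 0.25, 0.0625 and 0.015625 μM. MTT solution (5 mg/mL) and DMSO added afterwards, 10 min at room temperature, absorbance read at 490 nm. IC50 calculated as the mean ± SD of three independent experiments.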

K562 = assay: Antiproliferative activity against human K562 cells assessed as reduction in cell viability after 72 hrs by MTT assay; assay type: functional, cell-based; details: K562, 72 h; procedure, shortened: as §1
SGC-7901 = assay: Antiproliferative activity against human SGC7901 cells assessed as reduction in cell viability after 72 hrs by MTT assay; assay type: functional, cell-based; details: SGC-7901, 72 h; procedure, shortened: as §1
[1] = Induction of H2S generation in PBS containing Na2S and MB+ cocktail in presence of TCEP/L-cysteine measured at 15 to 20 mins after 20 mins compound incubation by methylene blue dye based UV-Vis spectrophotometric method; assay type: functional
Procedure, shortened: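 Na2S standards (5–150 μM) in sodium phosphate buffer reacted 20 min at room temperature with methylene blue cocktail (FeCl3/HCl, N,N-dimethyl-1,4-phenylenediamine/HCl, Zn(OAc)2) to build a 670 nm calibration curve. Compounds from 40 mM THF stock added to phosphate buffer with 1 mM TCEP or L-cysteine. Aliquots taken into the cocktail at set times, incubated 20 min, read at 670 nm. Mean of three experiments.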

PBMC = assay: Cytotoxicity against human PBMC assessed as reduction in cell viability after 72 hrs by MTT assay; assay type: cell-based; procedure, shortened: as §1
Bel-7402 = assay: Antiproliferative activity against human Bel7402 cells assessed as reduction in cell viability after 72 hrs by MTT assay; assay type: functional, cell-based; details: Bel-7402, 72 h; procedure, shortened: as §1
L02 = assay: Cytotoxicity against human L02 cells assessed as reduction in cell viability after 72 hrs by MTT assay; assay type: cell-based; details: L02, 72 h; procedure, shortened: as §1

Structure (SMILES) | IC50 (A549) | IC50 (K562) | IC50 (SGC-7901) | Activity [1] | IC50 (PBMC) | IC50 (Bel-7402) | IC50 (L02)
C=C1C(=O)[C@]23[C@H](OC(=O)c4ccccc4C(=O)Oc4ccc(-c5cc(=S)ss5)cc4)[C@H]1CC[C@H]2[C@@]12CO[C@]3(O)[C@@H](O)[C@@H]1C(C)(C)CC[C@@H]2OC(C)=O | 16.7 µM | 11.4 µM | 12.4 µM | Active | 39.5 µM | 7.68 µM | > 50 µM
O=c1[nH]cc(F)c(=O)[nH]1 [FLUOROURACIL] |  | 4.02 µM | 6.38 µM |  | > 50 µM | 17.6 µM | > 50 µM
C=C1C(=O)[C@]23[C@H](O)[C@H]1CC[C@H]2[C@@]12CO[C@]3(O)[C@@H](O)[C@@H]1C(C)(C)CCC2=O | 9.86 µM | 4.02 µM | 16.5 µM |  | > 50 µM | 3.88 µM | 23.4 µM
C=C1C(=O)[C@@]23C(=O)OC[C@]4(C(=O)CCC(C)(C)[C@H]4C=O)[C@@H]2CC[C@@H]1[C@H]3OC(=O)CCCCC1CCSS1 (stereo partly drawn) | 7.92 µM | 2.59 µM | 6.43 µM | Active | > 50 µM | 2.56 µM | 19.9 µM
C=C1C(=O)[C@]23[C@H](O)[C@H]1CC[C@H]2[C@@]12CO[C@@]3(O)[C@@H](O)[C@@H]1C(C)(C)CC[C@@H]2OC(C)=O | 13.5 µM | 4.92 µM | 6.45 µM |  | > 50 µM | 3.59 µM | 22.4 µM
C=C1C(=O)[C@@]23C(=O)OC[C@]4([C@@H](OC(C)=O)CCC(C)(C)[C@H]4C=O)[C@@H]2CC[C@@H]1[C@H]3OC(=O)CCCCC1CCSS1 (stereo partly drawn) | 19.9 µM | 6.75 µM | 10 µM | Active | > 50 µM | 4.58 µM | 36.5 µM
C=C1C(=O)[C@]23[C@H](OC(=O)CCCC(=O)Oc4ccc(-c5cc(=S)ss5)cc4)[C@H]1CC[C@H]2[C@@]12CO[C@]3(O)[C@@H](O)[C@@H]1C(C)(C)CCC2=O | 4.38 µM | 3.84 µM | 6.59 µM |  | 17.2 µM | 3.04 µM | 21 µM
C=C1C(=O)[C@]23[C@H](OC(=O)CCCCC4CCSS4)[C@H]1CC[C@H]2[C@@]12CO[C@]3(O)[C@@H](O)[C@@H]1C(C)(C)CC[C@@H]2OC(C)=O (stereo partly drawn) | 8.65 µM | 2.84 µM | 6.02 µM | Active | 28.8 µM | 2.25 µM | 41.1 µM
C=C1C(=O)[C@@]23C(=O)OC[C@]4(C(=O)CCC(C)(C)[C@H]4C=O)[C@@H]2CC[C@@H]1[C@H]3OC(=O)c1ccccc1C(=O)Oc1ccc(-c2cc(=S)ss2)cc1 | 7.45 µM | 4.25 µM | 5.93 µM | Active | 31.4 µM | 3.26 µM | 26.2 µM
C=C1C(=O)[C@@]23C(=O)OC[C@]4([C@@H](OC(C)=O)CCC(C)(C)[C@H]4C=O)[C@@H]2CC[C@@H]1[C@H]3OC(=O)CCCC(=O)Oc1ccc(-c2cc(=S)ss2)cc1 | 14.8 µM | 3.27 µM | 7.66 µM | Active | 30.7 µM | 4.59 µM | > 50 µM
O=C(O)CCCCC1CCSS1 (stereo not drawn) [LIPOIC ACID, ALPHA] | > 50 µM | > 50 µM | > 50 µM |  | > 50 µM | > 50 µM | > 50 µM
C=C1C(=O)[C@@]23C(=O)OC[C@]4([C@@H](OC(C)=O)CCC(C)(C)[C@H]4C=O)[C@@H]2CC[C@@H]1[C@H]3O | 27.4 µM | 8.96 µM | 49.8 µM |  | > 50 µM | > 50 µM | > 50 µM
C=C1C(=O)[C@]23[C@H](OC(=O)CCC(=O)Oc4ccc(-c5cc(=S)ss5)cc4)[C@H]1CC[C@H]2[C@@]12CO[C@]3(O)[C@@H](O)[C@@H]1C(C)(C)CCC2=O | 9.78 µM | 3.66 µM | 12.5 µM |  | 29.6 µM | 3.52 µM | > 50 µM
C=C1C(=O)[C@]23[C@H](OC(=O)CCCC(=O)Oc4ccc(-c5cc(=S)ss5)cc4)[C@H]1CC[C@H]2[C@@]12CO[C@]3(O)[C@@H](O)[C@@H]1C(C)(C)CC[C@@H]2OC(C)=O | 9.76 µM | 2.02 µM | 5.36 µM |  | > 50 µM | 1.94 µM | 14.7 µM
C=C1C(=O)[C@]23[C@H](OC(=O)c4ccccc4C(=O)Oc4ccc(-c5cc(=S)ss5)cc4)[C@H]1CC[C@H]2[C@@]12CO[C@]3(O)[C@@H](O)[C@@H]1C(C)(C)CCC2=O | 7.69 µM | 4.8 µM | 14.9 µM | Active | > 50 µM | 5.34 µM | 42.6 µM
C=C1C(=O)[C@]23[C@H](OC(=O)CCC(=O)Oc4ccc(-c5cc(=S)ss5)cc4)[C@H]1CC[C@H]2[C@@]12CO[C@]3(O)[C@@H](O)[C@@H]1C(C)(C)CC[C@@H]2OC(C)=O | 6.34 µM | 2.54 µM | 5.49 µM |  | 44.1 µM | 2.87 µM | 23.2 µM
C=C1C(=O)[C@@]23C(=O)OC[C@]4(C(=O)CCC(C)(C)[C@H]4C=O)[C@@H]2CC[C@@H]1[C@H]3OC(=O)CCC(=O)Oc1ccc(-c2cc(=S)ss2)cc1 | 5.54 µM | 1.82 µM | 4.24 µM | Active | 16.6 µM | 1.38 µM | 18.2 µM
Oc1ccc(-c2cc(=S)ss2)cc1 | > 50 µM | > 50 µM | > 50 µM |  | > 50 µM | > 50 µM | > 50 µM
C=C1C(=O)[C@@]23C(=O)OC[C@]4([C@@H](OC(C)=O)CCC(C)(C)[C@H]4C=O)[C@@H]2CC[C@@H]1[C@H]3OC(=O)CCC(=O)Oc1ccc(-c2cc(=S)ss2)cc1 | 27.5 µM | 15.3 µM | 17.9 µM | Active | 25.9 µM | 9.73 µM | > 50 µM
C=C1C(=O)[C@@]23C(=O)OC[C@]4(C(=O)CCC(C)(C)[C@H]4C=O)[C@@H]2CC[C@@H]1[C@H]3O | 5.31 µM | 3.26 µM | 19.5 µM |  | > 50 µM | 4.67 µM | 29.7 µM
C=C1C(=O)[C@]23[C@H](O)[C@H]1CC[C@H]2[C@@]12CO[C@]3(O)[C@@H](O)[C@@H]1C(C)(C)CC[C@@H]2O [ORIDONIN] | 17.8 µM |  | 7.87 µM |  | > 50 µM | 8.31 µM | 18.7 µM
